Hits are enriched below; roughly 2.6% of the tested compounds scored in any of these assays.
rCAG binder: molecules binding r(CAG) RNA repeats; hit rate 1.3% among 370,000; r(CAG) RNA repeat, TO-PRO-1 dye displacement fluorescence; inhibition, % at 3 µM;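 active = inhibition above the plate cutoff, the mean of all test compounds on that plate plus 3 SD, cut at about 35% in these data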;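 also: 0% = DMSO alone and 100% = 100 µM mitoxantrone as full dye displacement; higher means more dye released from RNA so lower well fluorescence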
NadD inh: NadD (S. aureus) enzyme inhibition; purified NadD enzyme, colorimetric absorbance read-out; inhibition, % at 20 µM; hit rate 0.78% among 360,000; in the data active = inhibition above about 26%
STEP block: STEP (human) phosphatase inhibition; P54829; inhibition, % at 20 µM; hit rate 0.25% among 360,000; recombinant STEP, OMFP fluorogenic substrate, fluorescence;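 active = inhibition at 20 µM, scaled per plate between control wells, above about 37%, limit read from the data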;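 also: 0% = DMSO with enzyme and substrate and 100% = substrate only without enzyme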
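Assay system: isolated STEP enzyme / Timing: 20 min at room temperature, dark / Doses: 20 µM, 1% DMSO / Technique: fluorescence intensity, excitation 480 nm, emission 540 nm / Reagent: fluorogenic phosphatase substrate OMFP at 25 µM final / Measure: percent inhibition scaled to no-enzyme and uninhibited-enzyme controls, plate-pattern corrected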
LMPTP block: blocks human LMPTP phosphatase | P24666 | recombinant LMPTP-A, OMFP fluorogenic substrate, fluorescence intensity | inhibition, % at 20 µM | hit rate 0.22% among 360,000 | AID 651560;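 active = compounds that cut the enzyme signal by at least half of the control window in the single-dose screen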;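 also: plate controls were DMSO wells with enzyme plus substrate for no effect and substrate without enzyme for full effect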
Target sequence (P24666 whole entry, looked up): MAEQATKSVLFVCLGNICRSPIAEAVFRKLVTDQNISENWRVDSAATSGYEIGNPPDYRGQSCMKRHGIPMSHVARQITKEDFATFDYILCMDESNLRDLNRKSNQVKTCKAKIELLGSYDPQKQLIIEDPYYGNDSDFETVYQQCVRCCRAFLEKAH
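Test system – LMPTP-A enzyme · Amount – LMPTP-A at 0.625 nM final in the reaction · Buffer or medium – Bis-Tris pH 6.0, DTT, detergent · Reagent – OMFP 400 µM · Doses – single 20 µM dose · Schedule – reaction 50 min, room temperature, dark · Detection – fluorescence intensity of OMFP turnover product · Evaluation – percent inhibition versus substrate-only and uninhibited controls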
Scp-1 inhibitor: inhibitors of human Scp-1 phosphatase. Recombinant Scp1, phosphopeptide, malachite green phosphate absorbance. inhibition, % at 20 µM. hit rate 0.88% among 340,000. AID 493091;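 active = inhibition above about 50% at 20 µM, limit read from the data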;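 also: plate controls were DMSO wells with enzyme for no effect and wells lacking enzyme for full effect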
Target sequence (Q9GZU7 76-261 limits assumed): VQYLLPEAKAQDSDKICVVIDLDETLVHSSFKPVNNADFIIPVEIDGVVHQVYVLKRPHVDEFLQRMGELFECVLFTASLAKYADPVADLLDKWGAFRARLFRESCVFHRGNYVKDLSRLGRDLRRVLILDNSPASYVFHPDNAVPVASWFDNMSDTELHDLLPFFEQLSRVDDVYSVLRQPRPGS
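System: SCP-1 catalytic domain; Reagent: Phospho 17-mer peptide substrate; Doses: one concentration, 20 µM, with 1.0% DMSO; Incubation: 45 min room-temperature reaction, 5 min colour, 30 min stabiliser; Signal: Phosphate-binding colour reagent, absorbance read at 630 nm.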
Active calls of the source: *; · = not tested or not shown.

SMILES	rCAG binder	NadD inh	STEP block	LMPTP block	Scp-1 inhibitor
COc1cc(/C=C(\C#N)C(=O)NCCc2ccccc2)cc(OC)c1O	-4	6	-2	1	-5
Cc1ccc(S(=O)(=O)N(C(=O)c2ccncc2)c2ccc(OC(=O)c3ccncc3)c3ccccc23)c(C)c1	·	14	1	3	60*
CC(C)CNc1ccc2c(c1)OC[C@@H](CC(C)C)NS2(=O)=O	-1	·	·	·	·
COc1ccc(C2Nc3cccc4cccc(c34)N2)cc1	8	39*	4	13	17
COc1cc(/C=C2\C(=O)N(c3ccccc3)N=C2C)ccc1Oc1ccc([N+](=O)[O-])cc1[N+](=O)[O-]	29	36*	1	2	-2
O=C(C1CCCN(S(=O)(=O)c2cccs2)C1)N1CCN(Cc2ccccc2)CC1 (stereo not drawn)	2	·	·	·	·
COc1ccc2cc1Oc1ccc(cc1)C[C@H]1c3c(cc(OC)c4c3Oc3c(ccc5c3[C@H](C2)N(C)CC5)O4)CCN1C	·	13	6	68*	4
Cc1ccc2c(c1)C1CS(=O)(=O)N(Cc3ccccc3)CN1C2 (stereo not drawn)	2	·	·	·	·
COc1ccccc1NC(=O)CN1C(=O)COc2ccc(C)cc21	1	-3	2	0	-10
O=C(CSc1nnc(-c2ccccc2)n1Cc1ccco1)Nc1ccc(Oc2ccccc2)cc1	5	·	·	·	·
O=C(CCc1ccccc1)N[C@H]1[C@@H](O)CCC[C@]12C(=O)N(Cc1ccccc1)c1ccccc12	4	·	·	·	·
Cc1ccccc1C1=C/C(=C(\SS/C(C(=O)c2ccc(OCC(=O)O)c(Cl)c2Cl)=C2\C=C(c3ccccc3C)SS2)C(=O)c2ccc(OCC(=O)O)c(Cl)c2Cl)SS1	14	28	15	73*	10
CCOC(=O)c1ccc(-n2[nH]c(-c3ccccc3)cc2=O)cc1	49*	7	3	2	-8
N#CCC[C@H]1CC[C@]2(CCCN(C(=O)c3ccc4ccccc4n3)C2)O1	1	·	·	·	·
CC(C)c1ccc2[nH]c(O)c(N=NC(=O)c3cccc(S(=O)(=O)Nc4ccc(Cl)cc4)c3)c2c1	6	37*	1	1	-5
O=C(O)c1cc(O)c2c(c1)C(=O)c1cc(O)cc(O)c1C2=O	19	-7	9	4	64*
O=C(COCc1ccccc1)NC1CCCCN(Cc2cccc(Cl)c2)C1=O (stereo not drawn)	-3	·	·	·	·
CC1CC(C)C[N+](=C2C=C(N3CCCC3)CC(C)(C)C2)C1 (stereo not drawn)	1	16	0	0	96*
COc1ccccc1CNc1nc(-c2cc(C)n(C)c2C)cs1	·	30*	-2	11	3
O/C=c1\ccc2cccc3nc(C(F)(F)F)nc1c23	-85	33*	1	33	12
O=C(c1cc(C2CC2)on1)N(C1CCCCC1)C1CCCCC1	0	·	·	·	·
Cc1ccc(-n2c(SCC(=O)c3ccccc3Br)nnc2-c2ccncc2)cc1	9	·	·	·	·
O=C(O)CCCCCN1C(=O)/C(=C\c2ccc(-c3ccc(Cl)cc3)o2)SC1=S	3	8	7	79*	89*
Cc1ccc(CNC(=O)c2cc3c(=O)n4ccccc4nc3n(CC3CCCO3)c2=N)cc1 (stereo not drawn)	·	3	0	2	6
O=C(CCO)c1ccc(O)cc1	9	-3	2	5	69*
O=C1CCCC2=C1C(c1ccco1)Nc1ccc3ccccc3c12 (stereo not drawn)	34	12	4	12	74*
Cc1nc(N)sc1-c1csc(Nc2cc(N(C)C)ccc2Cl)n1	34	42*	2	3	·
Cc1ccccc1C(=O)Nc1sc2c(c1C(=O)O)CCC2	6	-5	2	0	-13
COc1cc(C2C(C#N)=C(N)Oc3c2ccc2ccccc32)ccc1OCC(=O)Nc1ccccc1C (stereo not drawn)	36*	20	2	1	-6
O=C1CSc2ccc(C(=O)N3CCCC(C(=O)N4CCOCC4)C3)cc2N1 (stereo not drawn)	2	·	·	·	·

Source: PubChem
